According to ChEMBL document CHEMBL4190396, “Discovery of Novel Small-Molecule Inhibitors of NF-κB Signaling with Antiinflammatory and Anticancer Properties” (J Med Chem, 2018):
pIC50: −log10 of the molar value. Calls of active or inactive are those of the source. The rule behind the calls is not given here.

Experiments:
[1] = biological target: Interleukin-1 receptor type 1 (Homo sapiens, UniProt P14778); assay: Inhibition of IL1R in TLR null HEK-blue cells assessed as decrease in IL-1beta-stimulated NF-kappaB activation-mediated SEAP production after 24 hrs by Quanti-blue-based assay; type: cell-based
Chain of Interleukin-1 receptor type 1 (P14778 whole entry): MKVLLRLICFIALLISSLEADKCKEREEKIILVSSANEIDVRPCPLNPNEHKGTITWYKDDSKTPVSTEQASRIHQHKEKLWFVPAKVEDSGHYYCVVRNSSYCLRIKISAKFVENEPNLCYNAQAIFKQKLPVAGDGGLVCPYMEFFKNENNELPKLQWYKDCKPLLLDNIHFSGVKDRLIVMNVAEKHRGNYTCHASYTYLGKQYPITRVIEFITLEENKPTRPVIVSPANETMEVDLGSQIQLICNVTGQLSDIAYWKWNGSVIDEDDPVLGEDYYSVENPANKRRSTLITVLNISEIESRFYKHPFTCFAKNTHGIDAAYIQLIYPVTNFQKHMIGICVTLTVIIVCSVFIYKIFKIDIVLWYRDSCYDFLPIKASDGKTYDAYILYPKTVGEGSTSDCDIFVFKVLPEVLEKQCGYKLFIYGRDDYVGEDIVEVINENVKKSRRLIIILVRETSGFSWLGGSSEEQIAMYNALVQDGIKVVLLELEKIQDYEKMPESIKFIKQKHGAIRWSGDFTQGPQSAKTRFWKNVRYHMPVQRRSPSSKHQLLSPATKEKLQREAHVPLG

Protein kinase C (PKC) [2] = assay: (§1) Inhibition of PKC in TLR null HEK-blue cells assessed as inhibition of PMA-induced NF-kappaB activation-mediated SEAP production after 24 hrs by Quanti-blue-based assay; type: cell-based, Homo sapiens
[3] = biological target: T1, Protein kinase C (PKC) (Homo sapiens) (UniProt O94806+P41743+P17252+P05129+Q05655+P05771+Q05513+Q02156+P24723+Q15139+Q04759); assay: as §1; type: cell-based
TLR2/TLR6 (Homo sapiens) = TLR2/TLR6 (Homo sapiens) (UniProt O60603+Q9Y2C9); assay: Antagonist activity at human TLR2/6 expressed in HEK293 cells assessed as decrease in Pam2CSK4-induced NF-kappaB activation-mediated SEAP production at 10^-9 to 10^-5 M after 24 hrs by Quanti-blue-based assay; type: cell-based
Outline: (§2)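 HEK293 cells stably carrying a human TLR plus an NF-κB-driven SEAP reporter, seeded 5×10^4/well for 24 h at 37 °C, then stimulated: Pam3CSK4 100 µg/mL (TLR1/2), Pam2CSK4 100 µg/mL, poly I:C 5 µg/mL (TLR3), LPS 20 ng/mL (TLR4), flagellin 100 ng/mL (TLR5), R848 1 µg/mL (TLR7, TLR8), CpG-ODN2006 1 µg/mL (TLR9). After 24 h with compound, supernatant mixed with QUANTI-Blue, 1 h 37 °C, OD 620 nm.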

RAW264.7 [4] = assay: Inhibition of LPS-induced PI3K-mediated AKT phosphorylation in mouse RAW264.7 cells at 1 to 10 uM preincubated for 1 hr followed by LPS stimulation for 15 to 30 mins by Western blot method; type: cell-based
Outline: (§3)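 RAW 264.7 cells, 3×10^6 per dish overnight, pretreated 1 h with 1, 5 or 10 µM, then LPS 100 ng/mL for 15 or 30 min; nuclear/cytoplasmic lysates (20–30 µg) run on 10% SDS-PAGE, immunoblotted for phospho/total proteins, GAPDH loading control, ECL, densitometry; three independent experiments.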

RAW264.7 [5] = assay: Antiinflammatory activity in mouse RAW264.7 cells assessed as decrease in LPS-induced NO production after 18 hrs by DAN assay; type: functional, cell-based
Outline: (§4)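 RAW 264.7 cells at 2×10^5 cells/mL, 24 h, medium refreshed, then LPS 100 ng/mL with or without graded compound for 18 h; nitrite in medium reacted with 2,3-diaminonaphthalene (0.05 mg/mL in 0.62 M HCl), 15 min in dark, as NO readout. n = 3, mean ± SD.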

[6] = biological target: Toll-like receptor 1/2 (Homo sapiens) (UniProt O60603+Q15399); assay: Antagonist activity at human TLR1/2 expressed in HEK293 cells assessed as decrease in Pam3CSK4-induced NF-kappaB activation-mediated SEAP production at 10^-9 to 10^-5 M after 24 hrs by Quanti-blue-based assay; type: cell-based; outline: as §2
[7] = Inhibition of IFN-gamma-induced NFkappaB activation in mouse RAW264.7 cells assessed as reduction in nitric oxide production after 18 hrs by DAN assay; type: cell-based; conditions: RAW264.7, 18 h
Outline: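 Mouse RAW 264.7 macrophages stimulated with IFN-γ alongside compound; NF-κB-mediated NO output measured by the 2,3-diaminonaphthalene (DAN) nitrite assay.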

HEK293 = assay: Cytotoxicity against HEK293 cells expressing human TLR7 assessed as reduction in cell viability up to 20 uM after 24 hrs by WST-1 assay; type: cell-based; conditions: hek293, 24 h
Outline: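 HEK hTLR7 cells seeded 5×10^4/well, 24 h, then exposed to a concentration series for 24 h; WST-1 reagent added at 37 °C until colour developed (30 min–2 h), absorbance 450 nm.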

[8] = Inhibition of LPS-induced NFkappaB activation in mouse RAW264.7 cells assessed as reduction in nitric oxide production after 18 hrs by DAN assay; type: cell-based; conditions: RAW264.7, 18 h; outline: as §4
[9] = biological target: Tumor necrosis factor receptor superfamily member 1A (Homo sapiens, UniProt P19438); assay: Inhibition of TNFR in TLR null HEK-blue cells assessed as decrease in TNFalpha-stimulated NF-kappaB activation-mediated SEAP production after 24 hrs by Quanti-blue-based assay; type: cell-based
Chain of Tumor necrosis factor receptor superfamily member 1A (P19438 whole entry): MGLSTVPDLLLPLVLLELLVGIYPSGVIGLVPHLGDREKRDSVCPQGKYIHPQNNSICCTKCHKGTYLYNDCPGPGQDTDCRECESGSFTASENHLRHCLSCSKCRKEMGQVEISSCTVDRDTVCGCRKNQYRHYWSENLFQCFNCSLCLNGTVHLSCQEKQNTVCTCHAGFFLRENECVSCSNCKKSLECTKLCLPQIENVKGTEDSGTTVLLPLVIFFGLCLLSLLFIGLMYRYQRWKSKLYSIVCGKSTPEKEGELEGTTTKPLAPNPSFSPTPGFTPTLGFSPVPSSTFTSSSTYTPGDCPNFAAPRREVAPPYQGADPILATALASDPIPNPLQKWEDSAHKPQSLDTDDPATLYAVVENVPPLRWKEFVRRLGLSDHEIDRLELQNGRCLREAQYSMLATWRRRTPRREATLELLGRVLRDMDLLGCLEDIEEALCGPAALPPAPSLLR

[10] = biological target: Toll-like receptor 3 (Homo sapiens) (UniProt O15455); assay: Antagonist activity at human TLR3 expressed in HEK293 cells assessed as decrease in poly I:C-induced NF-kappaB activation-mediated SEAP production at 10^-9 to 10^-5 M after 24 hrs by Quanti-blue-based assay; type: cell-based; outline: as §2
Chain of Toll-like receptor 3 (Homo sapiens) (O15455 whole entry): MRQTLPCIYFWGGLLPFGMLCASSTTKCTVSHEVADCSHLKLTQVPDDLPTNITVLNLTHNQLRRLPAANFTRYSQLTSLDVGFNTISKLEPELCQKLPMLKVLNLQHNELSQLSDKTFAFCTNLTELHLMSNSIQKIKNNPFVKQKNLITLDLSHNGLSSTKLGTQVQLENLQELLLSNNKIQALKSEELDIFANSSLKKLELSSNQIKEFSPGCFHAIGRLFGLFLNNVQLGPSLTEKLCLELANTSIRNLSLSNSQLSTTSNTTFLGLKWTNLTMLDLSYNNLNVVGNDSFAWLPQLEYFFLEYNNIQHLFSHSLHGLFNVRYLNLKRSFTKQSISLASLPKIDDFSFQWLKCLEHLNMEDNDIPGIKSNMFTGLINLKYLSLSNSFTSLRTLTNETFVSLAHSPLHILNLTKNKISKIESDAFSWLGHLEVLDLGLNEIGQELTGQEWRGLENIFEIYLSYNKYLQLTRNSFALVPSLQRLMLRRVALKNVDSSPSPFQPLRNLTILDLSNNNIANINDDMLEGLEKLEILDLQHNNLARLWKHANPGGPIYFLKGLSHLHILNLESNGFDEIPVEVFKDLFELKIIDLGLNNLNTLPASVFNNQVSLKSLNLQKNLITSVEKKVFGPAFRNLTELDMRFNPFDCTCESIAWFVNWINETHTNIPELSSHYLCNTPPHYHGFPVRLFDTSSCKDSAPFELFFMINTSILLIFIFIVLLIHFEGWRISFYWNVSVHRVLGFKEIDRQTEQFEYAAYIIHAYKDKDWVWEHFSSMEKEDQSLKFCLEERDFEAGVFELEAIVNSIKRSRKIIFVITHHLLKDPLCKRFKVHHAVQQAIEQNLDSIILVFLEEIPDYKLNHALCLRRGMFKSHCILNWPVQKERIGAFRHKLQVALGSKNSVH

HeLa [11] = assay: Cell cycle arrest in human HeLa cells assessed as accumulation at G2/M phase at 20 uM after 24 hrs by propidium iodide staining based flow cytometry (reference value: 15.7%); type: functional
Outline: (§5)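 HeLa cells, 3×10^5/well, attached overnight, switched to serum-free medium for synchronisation, then DMSO or 5, 10, 20 µM for 24 h; cells fixed, PI-stained, G0/G1, S and G2/M fractions by flow cytometry; n = 3, mean ± SD.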

[12] = biological target: Toll-like receptor 9 (Homo sapiens) (UniProt Q9NR96); assay: Antagonist activity at human TLR9 expressed in HEK293 cells assessed as decrease in CpG-ODN2006-induced NF-kappaB activation-mediated SEAP production at 10^-9 to 10^-5 M after 24 hrs by Quanti-blue-based assay; type: cell-based; outline: as §2
Chain of Toll-like receptor 9 (Homo sapiens) (Q9NR96 whole entry): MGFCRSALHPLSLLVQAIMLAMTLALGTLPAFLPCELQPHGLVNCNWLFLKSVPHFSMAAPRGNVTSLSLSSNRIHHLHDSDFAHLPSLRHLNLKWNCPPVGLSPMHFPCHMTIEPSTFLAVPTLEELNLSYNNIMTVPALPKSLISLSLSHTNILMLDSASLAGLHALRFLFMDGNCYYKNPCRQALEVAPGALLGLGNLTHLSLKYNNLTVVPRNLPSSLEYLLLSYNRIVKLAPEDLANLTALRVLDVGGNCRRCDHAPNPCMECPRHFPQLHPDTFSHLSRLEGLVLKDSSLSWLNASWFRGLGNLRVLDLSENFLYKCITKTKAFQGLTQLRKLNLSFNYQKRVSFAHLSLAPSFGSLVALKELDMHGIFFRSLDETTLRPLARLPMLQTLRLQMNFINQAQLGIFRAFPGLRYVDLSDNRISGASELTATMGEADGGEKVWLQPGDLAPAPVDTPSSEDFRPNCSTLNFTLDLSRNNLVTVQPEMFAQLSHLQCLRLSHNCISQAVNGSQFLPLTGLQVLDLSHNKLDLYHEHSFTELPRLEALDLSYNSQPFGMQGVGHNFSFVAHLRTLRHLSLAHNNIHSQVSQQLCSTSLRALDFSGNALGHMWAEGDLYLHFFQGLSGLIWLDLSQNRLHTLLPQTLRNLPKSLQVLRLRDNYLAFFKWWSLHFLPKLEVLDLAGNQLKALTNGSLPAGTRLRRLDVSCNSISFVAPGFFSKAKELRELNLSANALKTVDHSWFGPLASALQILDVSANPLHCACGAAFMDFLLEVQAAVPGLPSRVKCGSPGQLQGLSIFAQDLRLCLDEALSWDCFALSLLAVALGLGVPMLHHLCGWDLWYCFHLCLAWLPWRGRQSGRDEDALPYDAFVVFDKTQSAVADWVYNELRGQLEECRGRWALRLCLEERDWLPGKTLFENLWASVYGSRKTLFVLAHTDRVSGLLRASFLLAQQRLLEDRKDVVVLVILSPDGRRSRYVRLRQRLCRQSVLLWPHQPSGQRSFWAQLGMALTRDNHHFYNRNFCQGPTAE

[13] = biological target: NF-kappa-B inhibitor alpha (Mus musculus) (UniProt Q9Z1E3); assay: Inhibition of LPS-induced IkB-alpha phosphorylation in mouse RAW264.7 cells at 1 to 10 uM preincubated for 1 hr followed by LPS stimulation for 15 to 30 mins by Western blot method; type: cell-based; outline: as §3
Chain of NF-kappa-B inhibitor alpha (Mus musculus) (Q9Z1E3 whole entry, the tested form may be a part): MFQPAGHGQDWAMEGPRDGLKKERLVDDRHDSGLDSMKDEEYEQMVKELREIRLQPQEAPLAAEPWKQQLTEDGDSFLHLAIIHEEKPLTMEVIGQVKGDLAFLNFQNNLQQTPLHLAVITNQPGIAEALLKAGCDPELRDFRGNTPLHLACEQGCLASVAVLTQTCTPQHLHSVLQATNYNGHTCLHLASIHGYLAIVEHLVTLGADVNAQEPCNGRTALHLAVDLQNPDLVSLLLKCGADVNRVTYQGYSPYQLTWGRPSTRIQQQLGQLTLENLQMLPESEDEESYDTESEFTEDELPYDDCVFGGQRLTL

[14] = biological target: Mitogen-activated protein kinase 15 (Homo sapiens) (UniProt Q8TD08); assay: Inhibition of wild-type human partial length ERK8 (M1 to P437 residues) expressed in bacterial expression system assessed as residual activity at 20 uM by Kinomescan method relative to control
Chain of Mitogen-activated protein kinase 15 (Homo sapiens) (Q8TD08 whole entry, the tested form may be a part): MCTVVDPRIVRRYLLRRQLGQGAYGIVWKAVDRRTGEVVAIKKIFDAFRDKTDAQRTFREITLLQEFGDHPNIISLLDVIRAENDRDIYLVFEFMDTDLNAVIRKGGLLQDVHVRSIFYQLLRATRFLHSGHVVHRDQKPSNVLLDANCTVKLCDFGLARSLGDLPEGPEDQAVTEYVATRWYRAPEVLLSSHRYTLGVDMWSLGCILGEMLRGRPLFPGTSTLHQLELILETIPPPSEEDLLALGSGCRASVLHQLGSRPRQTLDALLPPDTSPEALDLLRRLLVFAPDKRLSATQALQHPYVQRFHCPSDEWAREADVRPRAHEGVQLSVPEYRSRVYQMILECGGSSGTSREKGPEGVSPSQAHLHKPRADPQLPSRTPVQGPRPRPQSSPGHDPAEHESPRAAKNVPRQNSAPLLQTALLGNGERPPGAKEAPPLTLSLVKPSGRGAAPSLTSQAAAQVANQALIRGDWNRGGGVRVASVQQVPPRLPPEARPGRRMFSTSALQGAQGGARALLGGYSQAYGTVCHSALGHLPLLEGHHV

HMEC = assay: Cytotoxicity against HMEC up to 40 uM after 24 to 48 hrs by WST1 assay; type: cell-based; conditions: human
HeLa [15] = assay: Cell cycle arrest in human HeLa cells assessed as accumulation at G2/M phase at 10 uM after 24 hrs by propidium iodide staining based flow cytometry (reference value: 15.7%); type: functional; outline: as §5
Protein kinase C (PKC) [16] = assay: (§6) Inhibition of PKC in HEK-blue cells expressing human TLR7 assessed as inhibition of PMA-induced NF-kappaB activation-mediated SEAP production after 24 hrs by Quanti-blue-based assay; type: cell-based
[17] = biological target: T1, Protein kinase C (PKC) (Homo sapiens); assay: as §6; type: cell-based
HeLa [18] = assay: Cell cycle arrest in human HeLa cells assessed as accumulation at G0/G1 phase after 24 hrs by propidium iodide staining based flow cytometry; type: functional; outline: as §5

pIC50 [1]: 6.14
IC50 (Protein kinase C (PKC) [2]): 0.37 µM
inhibition [3]: Dose-dependent effect
inhibition (TLR2/TLR6 (Homo sapiens)): Active
inhibition [6]: Active
pIC50 [7]: 7.10
pIC50 [8]: 7.10
inhibition [10]: Active
inhibition [12]: Active
inhibition [13]: Active
IC50 (Protein kinase C (PKC) [16]): 0.59 µM
inhibition [17]: Dose-dependent effect
SMILES: O=C(NNC(=O)c1csc(-c2ccc(Cl)cc2Cl)n1)c1ccccn1
inhibition (RAW264.7 [4]): Active
Activity (RAW264.7 [5]): Active
Activity (HEK293): Non-Toxic
pIC50 [9]: 6.11
Activity (HeLa [11]): 3.9%
Activity [14]: 44%
Activity (HMEC): Non-Toxic
Activity (HeLa [15]): 3.6%
Activity (HeLa [18]): Dose-dependent effect
